Measurements taken from the EternaBench riboswitch data.

Test system: MS2 coat protein
Test: apparent Kd, MS2 coat protein; higher = weaker binding; RNA-MaP array
Outline: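 Designs measured on fewer than 10 clusters were excluded from the data. The rest were RNAs transcribed from sequenced DNA templates on an Illumina sequencing chip and incubated at room temperature, with or without input ligand, with fluorescently labeled MS2 coat protein at 1.5 nM to 3 μM for 0.8–1.5 h at the lowest to 10–20 min at the highest concentrations. Apparent Kd is the median of the per-cluster binding-curve fits.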

[1] = designed as: OFF switch for flavin mononucleotide, no ligand
[2] = ligand present: flavin mononucleotide, designed as: OFF switch for flavin mononucleotide
[3] = designed as: ON switch for flavin mononucleotide, no ligand
[4] = ligand present: flavin mononucleotide, designed as: ON switch for flavin mononucleotide
[5] = designed as: ON switch for tryptophan, no ligand
[6] = ligand present: tryptophan, designed as: ON switch for tryptophan

| Sequence | apparent Kd [1] [nM] | apparent Kd [2] [nM] | apparent Kd [3] [nM] | apparent Kd [4] [nM] | further results |
| --- | --- | --- | --- | --- | --- |
| UCCCGACAUGAGGAUCACCCAUGUCCAUUGUCGGUCGAGAGUAAGGAUAUAGAUAAUCAGGAGAACUAGAAGGUACUGUUAGCG | 530 | 164 |  |  |  |
| ACACAUGAGGAUCACCCAUGUCGUGAGAGCUCAGUCGUGCGUUAGGAUAUCAUUCUGUUAGUGUUUGAGAAGGAACGGGUAACC | 50.1 | 43.3 |  |  |  |
| GGAUCGCGAGGAUAUACAUGAGGAUCACCCAUGUUUACUCACACAUUUUUAUUCUUCCGUAGAAGGCGCGCAAG | 5.52 | 5.4 |  |  |  |
| CGGGCGAAGCCUUUCACAUGAGGAUCACCCAUGUCUAAUACGAAGGAUAUCCUCGCCGGAGCUAAGGAGAAGGUCGACAUAGUU | 18.9 | 19.2 |  |  |  |
| GCAUUACAUGAGGAUCACCCAUGUCUAGAUACCAGAUUUGUUUGAAUCCCUUGGCAGCUAGUGGACCACCGUACACGACAUACUA |  |  |  |  | apparent Kd (designed as: ON switch for theophylline, no ligand): 45.1 nM; apparent Kd (ligand present: theophylline, designed as: ON switch for theophylline): 24.9 nM |
| AUUCAUCUCUAGAAGGGACUGCACAAAACACAGAAUUCUUACAUGAGGAUCACCCAUGUUGUGGGUCAGGAUAUAGGCAGGCCA |  |  | 25.3 | 20.1 |  |
| UACUUCACGAUACAGGAUAUACGUAAGUUCACAUGAGGAUCACCCAUGUUAGCACACCAACUCAUGUAGAAGGGUAUCCCUAUAUA |  |  | 30.4 | 13.1 |  |
| CGUGUACAUGAGGAUCACCCAUGUUAGGAUAUCUUACCAAAGUCGAGGUGACUCCGGGAGAGAAGGAACUGGCA | 78.6 | 79.1 |  |  |  |
| AUUAGCAUCCAAGGAUAUCAGUUGGCCCGCAGGUGAGAAGGUGGAUUCUGGGCGCCGCGUGGGACACAUGAGGAUCACCCAUGU | 30.3 | 26 |  |  |  |
| GCCCAUUAAGACAUGAGGAUCACCCAUGUCACCGGGUAUGCCAGAAGGCUCUUAUAGAAGUAACGAGAGGAUAUGGGUGCUACU |  |  | 23.3 | 13.8 |  |
| CGCUACAUGAGGAUCACCCAUGUUACUCCGCGAGGACCGGUACGGCCGCCACUCGGCAGUUUGCGCCGCCGGAGGCACUCUUCAG |  |  |  |  | apparent Kd [5]: 27 nM; apparent Kd [6]: 33.1 nM |
| GUACGGUGAGGAUAUCGUUAAGAUGUGGACAGGCCUACAUACGAGAAGGCACAUGAGGAUCACCCAUGUUCAUA | 21.5 | 18.8 |  |  |  |
| AGACCCAGAGGAUAUAACACAUGUAACAUGAGGAUCACCCAUGUGUCUAGUAGACACUUGUUAGAAGGCAGGCAUG | 83.2 | 54.5 |  |  |  |
| CGAACGGGCCACACUACAUGAGGAUCACCCAUGUUCGAAGAUAGAAGGUGUAGCUGGCCUCGUUACAAGGAUAUAUCUUAUACC | 29.2 | 27.4 |  |  |  |
| GACAUGAGGAUCACCCAUGUUUCGGUUACAUUGUAAUCAUGAUAGGAUAUCUCUGCUGUGGUGAGAGAGAAGGAUCGUCUGCUU |  |  | 13 | 10.6 |  |
| UAGGUACAUGAGGAUCACCCAUGUCCUAUUACUACAGGAUAUAGCGUGCCUAGAUGGGUGCUAGAAGGGUAGAUCU |  |  | 20.7 | 9.13 |  |
| UGCCCUACAUGAGGAUCACCCAUGUACAUAACAUGAGUGCGCAGAAGGUAUGCGUUGAAGAGCCAUAAGGAUAUGCAAACCGUC |  |  | 114 | 71.1 |  |
| AUGAUCAUAGUAAGGAUAUCCGGACCAAUAGCAAAGGAGAAGGUACAUGAGGAUCACCCAUGUUUAUUAAUACU | 9.11 | 9.98 |  |  |  |
| UUUUACAUGAGGAUCACCCAUGUGCGGCGCCGAGGACCGGUACGGCCGCCACUCGCAUGGGCAUGCCGCGAUAUCAUUCCUGAAC |  |  |  |  | apparent Kd [5]: 96.2 nM; apparent Kd [6]: 103 nM |
| AAAUAAAUAGCAGGAUAUGGGAAACAUGAGGAUCACCCAUGUCAUAAAUAGCGAAAAUAACACAUCCAGAAGGGCAAGAAUCAA |  |  | 412 | 137 |  |
| ACUUGUGAGUCGGCCGCCACUCACCGGUAGUGUCACUCGUUCACAAACAUGAGGAUCACCCAUGUGAGGACCGGGACAGUCGGGU |  |  |  |  | apparent Kd (designed as: OFF switch for tryptophan, no ligand): 17.2 nM; apparent Kd (ligand present: tryptophan, designed as: OFF switch for tryptophan): 25.8 nM |
| CACCGGAAUGGAGGAUAUCCUACACAUGAGGAUCACCCAUGUUAUUUAUAGCUAUUAAAAGUUCGGGAGAAGGCCAAGCGAUUC |  |  | 28.7 | 13.2 |  |
| AAGCUGGAGAAUACAUGAGGAUCACCCAUGUGGCUUCAUGCCUAGGAUAUUAGUGUGCAGAACUGUAAGAAGGAGGAUCUUUAA | 10.3 | 8.56 |  |  |  |
| ACAUGCUCUGAGGAUAUCAAUAAUCCCUAUUACUGAGAAGGCAGCACAUGAGGAUCACCCAUGUGAGGUGAGUC | 34.5 | 58.8 |  |  |  |
| GACGAAUCGGCAGGAUAUCUAGAUGAGCCAGAAUGUAAUUGAGUUGACAUGAGGAUCACCCAUGUAGAGAAGGGCCCAUCCAUU | 12.1 | 20.7 |  |  |  |
| GAAAAUUCCUAGAAGGCGGAUUAUACUUGGUUGAACAUGAGGAUCACCCAUGUAUCUGGCAAACCCGAGGAUAUAGAUUUUCCA |  |  | 56.2 | 31.2 |  |
